Reference: ChEMBL document CHEMBL4400582, “Identification of Imidazo[1,2-b]pyridazine Derivatives as Potent, Selective, and Orally Active Tyk2 JH2 Inhibitors” (ACS Med Chem Lett, 2019)
Values after ≈ are worked out from the molar mass of the structure shown. Active and inactive are the calls of the source. The calls are words filed in the database; no cut-off is given here.

Experiments:
[1] = target: T1, Non-receptor tyrosine-protein kinase TYK2 (Homo sapiens, UniProt P29597); assay: Inhibition of fluorescein-labeled kinase tracer binding to His-TVMV-fused TYK2 JH2 domain (575 to 869 residues) (unknown origin) measured after 90 mins by HTRF assay
T1 sequence (P29597 whole entry, the tested form may be a part): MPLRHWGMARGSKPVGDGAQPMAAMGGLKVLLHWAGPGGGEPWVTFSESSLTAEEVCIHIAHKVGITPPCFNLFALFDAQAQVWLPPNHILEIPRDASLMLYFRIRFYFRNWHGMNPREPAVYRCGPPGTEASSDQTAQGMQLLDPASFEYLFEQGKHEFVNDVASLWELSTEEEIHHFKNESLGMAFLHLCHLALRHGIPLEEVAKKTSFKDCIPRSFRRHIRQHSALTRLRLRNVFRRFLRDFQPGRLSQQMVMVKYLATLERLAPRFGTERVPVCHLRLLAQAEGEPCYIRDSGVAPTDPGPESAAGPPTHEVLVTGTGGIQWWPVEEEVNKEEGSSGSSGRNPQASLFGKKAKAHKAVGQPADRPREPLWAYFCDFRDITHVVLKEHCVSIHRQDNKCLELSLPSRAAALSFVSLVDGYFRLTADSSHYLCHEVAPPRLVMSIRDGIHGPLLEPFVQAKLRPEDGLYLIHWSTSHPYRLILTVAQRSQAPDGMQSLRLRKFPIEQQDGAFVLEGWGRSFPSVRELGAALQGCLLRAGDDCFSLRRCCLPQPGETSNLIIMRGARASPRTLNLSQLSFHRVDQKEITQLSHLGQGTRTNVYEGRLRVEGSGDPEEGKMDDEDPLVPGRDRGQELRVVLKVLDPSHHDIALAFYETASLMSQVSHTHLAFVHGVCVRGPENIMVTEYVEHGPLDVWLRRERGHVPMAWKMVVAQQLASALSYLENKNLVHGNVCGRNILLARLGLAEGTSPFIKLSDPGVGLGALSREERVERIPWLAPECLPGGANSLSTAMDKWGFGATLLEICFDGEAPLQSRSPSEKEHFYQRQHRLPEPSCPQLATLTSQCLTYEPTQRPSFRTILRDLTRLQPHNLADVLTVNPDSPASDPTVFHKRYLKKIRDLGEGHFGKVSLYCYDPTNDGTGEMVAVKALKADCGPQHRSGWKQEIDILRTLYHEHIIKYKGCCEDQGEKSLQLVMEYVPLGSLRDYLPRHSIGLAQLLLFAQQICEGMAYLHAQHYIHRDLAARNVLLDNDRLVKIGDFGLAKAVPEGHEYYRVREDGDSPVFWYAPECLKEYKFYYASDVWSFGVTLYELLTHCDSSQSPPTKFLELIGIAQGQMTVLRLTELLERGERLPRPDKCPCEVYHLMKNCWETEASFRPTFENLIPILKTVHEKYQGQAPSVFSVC

[2] = target: T1, Non-receptor tyrosine-protein kinase TYK2; assay: Inhibition of TYK2 JH2 domain in IFNalpha/IL23-stimulated human Kit225 cells by luciferase reporter assay
[3] = target: T1, Non-receptor tyrosine-protein kinase TYK2; assay: Inhibition of TYK2 JH2 domain in human whole blood assessed as decrease in IFNalpha/IL2-induced STAT phosphorylation preincubated for 1 hr followed by IFNalpha/IL2 stimulation and measured after 15 mins by fluorescence assay; type: tissue-based
[4] = Stability in human liver microsomes assessed as parent compound remaining; type: ADME, Microsome
How it was run: (§1)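 Compound was incubated 10 min with human, rat or mouse liver microsomes. Parent remaining is reported as percent.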

[5] = Stability in rat liver microsomes assessed as parent compound remaining; type: ADME, Microsome; how it was run: as §1
[6] = Stability in mouse liver microsomes assessed as parent compound remaining; type: ADME, Microsome; how it was run: as §1
[7] = Aqueous solubility of the compound at pH 6.5; type: physicochemical; conditions: buffer
[8] = Aqueous solubility of the compound at pH 1; type: physicochemical; conditions: buffer
[9] = Permeability of the compound in human Caco2 cells; type: ADME, cell-based; conditions: Caco-2, read-out: permeability
[10] = Cmax in mouse at 10 mg/kg, po; type: ADME, organism-based; design: dose 10 mg/kg, route oral; conditions: in vivo
How it was run: (§2)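 Oral PK in the listed species. Vehicle 5:5:90 TPGS/EtOH/PEG300. An IV arm was dosed at 2 mg/kg.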

[11] = AUC (0 to 24 hrs) in mouse at 10 mg/kg, po; type: ADME, organism-based; design: time < 24 hr, dose 10 mg/kg, route oral; conditions: in vivo; how it was run: as §2
[12] = Oral bioavailability in mouse at 10 mg/kg; type: ADME, organism-based; conditions: in vivo; how it was run: as §2
[13] = Cmax in rat at 10 mg/kg, po; type: ADME, organism-based; design: dose 10 mg/kg, route oral; conditions: in vivo; how it was run: as §2
[14] = AUC (0 to 24 hrs) in rat at 10 mg/kg, po; type: ADME, organism-based; design: time < 24 hr, dose 10 mg/kg, route oral; conditions: in vivo; how it was run: as §2
[15] = Clearance in rat at 10 mg/kg, po; type: ADME, organism-based; conditions: in vivo; how it was run: as §2
[16] = Oral bioavailability in rat at 10 mg/kg; type: ADME, organism-based; conditions: in vivo; how it was run: as §2
[17] = Cmax in cynomolgus monkey at 10 mg/kg, po; type: ADME, organism-based, Macaca fascicularis; design: dose 10 mg/kg, route oral; conditions: in vivo; how it was run: as §2
[18] = AUC (0 to 24 hrs) in cynomolgus monkey at 10 mg/kg, po; type: ADME, organism-based, Macaca fascicularis; design: time < 24 hr, dose 10 mg/kg, route oral; conditions: in vivo; how it was run: as §2
[19] = Clearance in cynomolgus monkey at 10 mg/kg, po; type: ADME, organism-based, Macaca fascicularis; conditions: in vivo; how it was run: as §2
[20] = Oral bioavailability in cynomolgus monkey at 10 mg/kg; type: ADME, organism-based, Macaca fascicularis; conditions: in vivo; how it was run: as §2
[21] = Cmax in dog at 10 mg/kg, po; type: ADME, organism-based, Canis lupus familiaris; design: dose 10 mg/kg, route oral; conditions: in vivo; how it was run: as §2
[22] = AUC (0 to 24 hrs) in dog at 10 mg/kg, po; type: ADME, organism-based, Canis lupus familiaris; design: time < 24 hr, dose 10 mg/kg, route oral; conditions: in vivo; how it was run: as §2
[23] = Clearance in dog at 10 mg/kg, po; type: ADME, organism-based, Canis lupus familiaris; conditions: in vivo; how it was run: as §2
[24] = Oral bioavailability in dog at 10 mg/kg; type: ADME, organism-based, Canis lupus familiaris; conditions: in vivo; how it was run: as §2
[25] = test system: Rattus norvegicus; assay: Inhibition of IL12/IL18-induced IFNgamma production in po dosed Lewis rat pretreated for 1 hr followed by IL12 stimulation for 1 hr and subsequent IL18 addition and measured after 3 hrs by ELISA; type: functional, organism-based
How it was run: (§3)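 Rats were dosed in 5:5:90 TPGS/EtOH/PEG300, challenged with IL-12 1 h later and with IL-18 a further hour later. Plasma was collected 5 h after dosing for IFNγ levels. Inhibition is relative to vehicle.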

[26] = test system: Rattus norvegicus; assay: Inhibition of IL12/IL18-induced IFNgamma production in Lewis rat at 1 mg/kg, po pretreated for 1 hr followed by IL12 stimulation for 1 hr and subsequent IL18 addition and measured after 3 hrs by ELISA relative to control; type: functional; how it was run: as §3
[27] = test system: Rattus norvegicus; assay: Inhibition of IL12/IL18-induced IFNgamma production in Lewis rat at 10 mg/kg, po pretreated for 1 hr followed by IL12 stimulation for 1 hr and subsequent IL18 addition and measured after 3 hrs by ELISA relative to control; type: functional; how it was run: as §3
[28] = test system: Rattus norvegicus; assay: Antiarthritic activity in incomplete Freund's adjuvant-induced Lewis rat arthritis model assessed as reduction in paw volume at 5 to 10 mg/kg, po bid for 20 days by plethysmometric method; type: functional, organism-based
How it was run: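 Rat adjuvant arthritis. Adjuvant was given on day zero. Compound was dosed twice daily from day 0 to day 20 in 5:5:90 TPGS/EtOH/PEG300. Paw volume was measured periodically.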

[29] = Clearance in mouse at 2 mg/kg, iv; conditions: in vivo

| Structure (SMILES) | Ki [1] | IC50 [2] | IC50 [3] | further results |
| --- | --- | --- | --- | --- |
| CNc1cc(Nc2cccn(-c3ccc(C)nn3)c2=O)nn2c(C(=O)N[C@@H]3C[C@@H]3F)cnc12 | 0.018 nM | 41 nM | 63 nM | – |
| CNc1cc(Nc2cccn(-c3ncc(F)cn3)c2=O)nn2c(C(=O)NC3CC3)cnc12 | 0.38 nM | 235 nM | 464 nM | – |
| CNc1cc(Nc2cccn(-c3ccc(C)nn3)c2=O)nn2c(C(=O)NC3CC3)cnc12 | 0.091 nM | 147 nM | 247 nM | – |
| CNc1cc(Nc2cccn(-c3ccc(C#N)cc3)c2=O)nn2c(C(=O)NC3CC3)cnc12 | 0.2 nM | 90 nM | 268 nM | Stability [4]: 92%; Stability [5]: 77%; Stability [6]: 71%; solubility [7]: < 1 µg/mL; solubility [8]: 2 µg/mL (≈ 4.54 µM) |
| CNc1cc(Nc2cccn(-c3ccc(C(C)(C)O)cc3)c2=O)nn2c(C(=O)NC3CC3)cnc12 | 0.07 nM | 111 nM | 811 nM | – |
| CNc1cc(Nc2cccn(C3CC3)c2=O)nn2c(C(=O)NC3CC3)cnc12 | 0.33 nM | 131 nM | 817 nM | Stability [4]: 88%; Stability [5]: 71%; Stability [6]: 39% |
| CNc1cc(Nc2cccn(-c3ccccn3)c2=O)nn2c(C(=O)NC(C)C)cnc12 | 0.13 nM | 153 nM | 750 nM | – |
| CNc1cc(Nc2cccn(-c3ccccn3)c2=O)nn2c(C(=O)NC3CCC3)cnc12 | 0.26 nM | 60 nM | 384 nM | – |
| CNc1cc(Nc2cccn(-c3ccncc3)c2=O)nn2c(C(=O)NC3CC3)cnc12 | 0.29 nM | 148 nM | 346 nM | Papp [9]: 3.8 ×10⁻⁶ cm/s |
| CNc1cc(Nc2cccn(-c3ncccc3F)c2=O)nn2c(C(=O)NC3CC3)cnc12 | 0.12 nM | 61 nM | 313 nM | Papp [9]: 5.9 ×10⁻⁶ cm/s |
| CNc1cc(Nc2cccn(-c3ccccn3)c2=O)nn2c(C(=O)N[C@@H]3C[C@@H]3F)cnc12 | – | – | – | Cmax [10]: 15 µM; AUC(0-t) at 24 h [11]: 19 µM·h; bioavailability [12]: 86%; Cmax [13]: 9.4 µM; AUC(0-t) at 24 h [14]: 57 µM·h; CL/F [15]: 7.8 mL/min/kg; bioavailability [16]: 114%; Cmax [17]: 1.8 µM; AUC(0-t) at 24 h [18]: 11 µM·h; CL/F [19]: 17 mL/min/kg; bioavailability [20]: 46%; Cmax [21]: 0.93 µM; AUC(0-t) at 24 h [22]: 8 µM·h; CL/F [23]: 25 mL/min/kg; bioavailability [24]: 50%; inhibition [25]: Dose-dependent effect; inhibition in vivo at 1 mg/kg [26]: 45%; inhibition in vivo at 10 mg/kg [27]: 77%; Activity [28]: Active; clearance [29]: 16 mL/min/kg |
| CNc1cc(Nc2cccn(-c3ccccn3)c2=O)nn2c(C(=O)NC3CC3)cnc12 | 0.34 nM | 94 nM | 382 to 398 nM | Papp [9]: 16.9 ×10⁻⁶ cm/s |
| CNc1cc(Nc2cccn(-c3ccc(F)cn3)c2=O)nn2c(C(=O)N[C@@H]3C[C@@H]3F)cnc12 | 0.035 nM | 26 nM | 85 nM | – |
| CNc1cc(Nc2cccn(-c3ccccn3)c2=O)nn2c(C(=O)NCC(C)(C)CO)cnc12 | 0.29 nM | 84 nM | 285 nM | – |
| CNc1cc(Nc2cccn(-c3cccc(F)n3)c2=O)nn2c(C(=O)N[C@@H]3C[C@@H]3F)cnc12 | 0.024 nM | 12 nM | 136 nM | – |
| CNc1cc(Nc2cccn(-c3ccc(F)cn3)c2=O)nn2c(C(=O)NC3CC3)cnc12 | 0.15 nM | 99 nM | 236 nM | – |
| CNc1cc(Nc2cccn(-c3cc(C)n(C)n3)c2=O)nn2c(C(=O)N[C@@H]3C[C@@H]3F)cnc12 | 0.015 nM | 22 nM | 90 nM | – |
| CNc1cc(Nc2cccn(-c3cccc(F)n3)c2=O)nn2c(C(=O)NC3CC3)cnc12 | 0.22 nM | 70 nM | 371 nM | – |
| CNc1cc(Nc2cccn(C)c2=O)nn2c(C(=O)NC3CC3)cnc12 | 0.74 nM | 614 nM | Nd(Insoluble) | Stability [4]: 56%; Stability [5]: 63%; Stability [6]: 10% |
| CNc1cc(Nc2cccn(-c3cc(C)n(C)n3)c2=O)nn2c(C(=O)NC3CC3)cnc12 | 0.48 nM | 135 nM | 340 nM | Papp [9]: 14.2 ×10⁻⁶ cm/s |
